Assay results from ChEMBL document CHEMBL2163282, “Discovery and characterization of AZD9272 and AZD6538-Two novel mGluR5 negative allosteric modulators selected for clinical development” (Bioorg Med Chem Lett, 2012).
The source made the active and inactive calls. The calls are words filed in the database; no cut-off is given here.

Key:
[1] = biological target: T1, Metabotropic glutamate receptor 5 (Homo sapiens, UniProt P41594); assay: Negative allosteric modulation of human recombinant mGluR5 expressed in HEK293 cells expressing GLAST assessed as inhibition of DHPG-induced intracellular Ca2+ level after 30 mins by FLIPR assay
[2] = biological target: T1, Metabotropic glutamate receptor 5; assay: Binding affinity to human mGluR5 expressed in HEK293 cell membranes expressing GLAST assessed as per mg of protein after 1 hr by scintillation counter; conditions: tested as the 3H-labelled form
[3] = biological target: T1, Metabotropic glutamate receptor 5; assay: Binding affinity to human mGluR5 expressed in HEK293 cell membranes expressing GLAST assessed as per mg of protein after 1 hr by scintillation counter in absence of MPEP; conditions: tested as the 3H-labelled form
Outline: (§1)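 [3H]AZD9272 equilibrium saturation binding on membranes from human mGluR5-GHEK cells (HEK293 stably expressing glutamate/aspartate transporter), run without MPEP or with 10 or 20 nM MPEP; filtration termination; Kd and Bmax (pmol/mg protein) derived per assay, three separate assays.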

[4] = biological target: T1, Metabotropic glutamate receptor 5; assay: Binding affinity to human mGluR5 expressed in HEK293 cell membranes expressing GLAST assessed as per mg of protein after 1 hr by scintillation counter in presence of 10 nM MPEP; conditions: tested as the 3H-labelled form; outline: as §1
[5] = Terminal half life in Sprague-Dawley rat at 3 umol/kg, iv; format: ADME, organism-based; conditions: in vivo, read-out: beta t1/2 (converted)
Outline: (§2)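 Male rats (n = 3) received a single intravenous dose of 3 µmol/kg. Vehicle was 40% w/w dimethylacetamide/40% w/w PEG 400/20% w/w water. Plasma drug was measured after liquid–liquid extraction by reversed-phase LC with APCI or ESI tandem MS.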

[6] = Clearance in Sprague-Dawley rat at 3 umol/kg, iv; format: ADME, organism-based; conditions: in vivo; outline: as §2
[7] = Tmax in Sprague-Dawley rat at 3 umol/kg, po; format: ADME, organism-based; conditions: in vivo
Outline: (§3)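 Male rats (n = 3) received a single oral dose of 3 µmol/kg. Vehicle was Polyvidon K30 1.7 mg/ml, sodium lauryl sulphate 0.34 mg/ml and glycerin 25.0 mg/ml in water. Plasma levels were measured by liquid–liquid extraction and reversed-phase LC-MS/MS (APCI or ESI).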

[8] = AUC in Sprague-Dawley rat at 3 umol/kg, po; format: ADME, organism-based; conditions: plasma; outline: as §3
[9] = biological target: Metabotropic glutamate receptor 5 (Rattus norvegicus) (UniProt P31424); assay: Binding affinity to mGluR5 in Sprague-Dawley rat striatum assessed per mg of protein after 60 mins by autoradiographic analysis; conditions: tested as the 3H-labelled form
Metabotropic glutamate receptor 5 (Rattus norvegicus), sequence (P31424 21-1203 limits assumed): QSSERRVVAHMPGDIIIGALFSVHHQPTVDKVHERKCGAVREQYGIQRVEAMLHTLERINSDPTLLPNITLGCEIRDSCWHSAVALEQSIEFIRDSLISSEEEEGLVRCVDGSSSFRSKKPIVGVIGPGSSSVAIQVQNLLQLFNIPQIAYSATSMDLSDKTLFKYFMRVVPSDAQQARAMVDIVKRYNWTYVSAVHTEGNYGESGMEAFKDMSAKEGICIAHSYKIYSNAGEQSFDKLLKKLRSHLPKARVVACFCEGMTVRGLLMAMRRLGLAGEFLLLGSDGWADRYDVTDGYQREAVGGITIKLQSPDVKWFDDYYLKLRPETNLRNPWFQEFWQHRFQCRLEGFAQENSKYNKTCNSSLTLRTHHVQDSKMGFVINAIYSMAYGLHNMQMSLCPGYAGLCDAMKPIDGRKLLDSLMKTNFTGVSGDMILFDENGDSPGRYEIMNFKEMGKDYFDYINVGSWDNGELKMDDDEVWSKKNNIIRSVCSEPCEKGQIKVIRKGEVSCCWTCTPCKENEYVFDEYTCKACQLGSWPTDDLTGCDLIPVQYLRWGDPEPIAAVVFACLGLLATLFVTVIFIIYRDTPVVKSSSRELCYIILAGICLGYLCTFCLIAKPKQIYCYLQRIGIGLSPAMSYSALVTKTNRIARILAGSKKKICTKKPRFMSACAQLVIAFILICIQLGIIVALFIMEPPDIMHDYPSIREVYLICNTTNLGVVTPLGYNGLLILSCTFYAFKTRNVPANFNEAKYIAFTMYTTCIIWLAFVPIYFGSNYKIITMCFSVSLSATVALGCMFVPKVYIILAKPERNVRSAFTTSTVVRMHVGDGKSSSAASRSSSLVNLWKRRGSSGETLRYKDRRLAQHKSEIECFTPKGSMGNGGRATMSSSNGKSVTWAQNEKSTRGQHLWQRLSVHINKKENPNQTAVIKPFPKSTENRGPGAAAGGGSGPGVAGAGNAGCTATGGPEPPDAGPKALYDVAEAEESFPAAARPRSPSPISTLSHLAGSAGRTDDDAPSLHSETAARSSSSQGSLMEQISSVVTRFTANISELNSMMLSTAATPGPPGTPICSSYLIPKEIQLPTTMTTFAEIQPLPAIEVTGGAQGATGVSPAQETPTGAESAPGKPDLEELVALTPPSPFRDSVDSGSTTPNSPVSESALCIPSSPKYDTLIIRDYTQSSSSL

[10] = biological target: Metabotropic glutamate receptor 3 (Homo sapiens) (UniProt Q14832); assay: Positive allosteric modulation of mGluR3 assessed as effect on intracellular Ca2+ level up to 30 uM by cell based FLIPR assay; format: functional
Metabotropic glutamate receptor 3 (Homo sapiens), sequence (Q14832 23-879 limits assumed): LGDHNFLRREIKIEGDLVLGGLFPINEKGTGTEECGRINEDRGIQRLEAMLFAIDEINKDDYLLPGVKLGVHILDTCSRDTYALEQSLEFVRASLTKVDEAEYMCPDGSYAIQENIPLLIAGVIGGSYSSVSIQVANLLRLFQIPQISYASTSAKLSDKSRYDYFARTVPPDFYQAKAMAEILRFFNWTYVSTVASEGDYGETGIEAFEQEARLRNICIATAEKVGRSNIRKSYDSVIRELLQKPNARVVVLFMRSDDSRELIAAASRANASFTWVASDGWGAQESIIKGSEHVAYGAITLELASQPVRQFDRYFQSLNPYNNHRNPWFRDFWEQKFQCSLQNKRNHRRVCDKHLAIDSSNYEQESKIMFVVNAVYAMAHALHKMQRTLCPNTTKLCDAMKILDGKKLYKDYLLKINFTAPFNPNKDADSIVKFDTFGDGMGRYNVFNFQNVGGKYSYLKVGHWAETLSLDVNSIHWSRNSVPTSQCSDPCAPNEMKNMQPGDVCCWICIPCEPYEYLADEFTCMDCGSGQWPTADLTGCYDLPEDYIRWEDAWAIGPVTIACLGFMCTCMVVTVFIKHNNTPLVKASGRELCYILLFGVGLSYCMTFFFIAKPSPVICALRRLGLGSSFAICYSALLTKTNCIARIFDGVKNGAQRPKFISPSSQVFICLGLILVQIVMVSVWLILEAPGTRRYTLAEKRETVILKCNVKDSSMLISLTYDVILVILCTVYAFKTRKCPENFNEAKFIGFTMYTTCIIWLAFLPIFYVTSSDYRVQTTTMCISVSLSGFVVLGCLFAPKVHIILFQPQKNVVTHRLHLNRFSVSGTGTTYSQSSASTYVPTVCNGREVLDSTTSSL
Outline: (§4)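 Each of the seven other mGluR subtypes was tested at concentrations up to 30 µM. Agonist, antagonist and positive allosteric modulator modes were each assessed. Read-out was the change in intracellular Ca2+ on FLIPR.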

[11] = biological target: Metabotropic glutamate receptor 1 (Homo sapiens) (UniProt Q13255); assay: Antagonist activity at mGluR1 assessed as effect on intracellular Ca2+ level up to 30 uM by cell based FLIPR assay; format: functional; outline: as §4
Metabotropic glutamate receptor 1 (Homo sapiens), sequence (Q13255 19-1194 limits assumed): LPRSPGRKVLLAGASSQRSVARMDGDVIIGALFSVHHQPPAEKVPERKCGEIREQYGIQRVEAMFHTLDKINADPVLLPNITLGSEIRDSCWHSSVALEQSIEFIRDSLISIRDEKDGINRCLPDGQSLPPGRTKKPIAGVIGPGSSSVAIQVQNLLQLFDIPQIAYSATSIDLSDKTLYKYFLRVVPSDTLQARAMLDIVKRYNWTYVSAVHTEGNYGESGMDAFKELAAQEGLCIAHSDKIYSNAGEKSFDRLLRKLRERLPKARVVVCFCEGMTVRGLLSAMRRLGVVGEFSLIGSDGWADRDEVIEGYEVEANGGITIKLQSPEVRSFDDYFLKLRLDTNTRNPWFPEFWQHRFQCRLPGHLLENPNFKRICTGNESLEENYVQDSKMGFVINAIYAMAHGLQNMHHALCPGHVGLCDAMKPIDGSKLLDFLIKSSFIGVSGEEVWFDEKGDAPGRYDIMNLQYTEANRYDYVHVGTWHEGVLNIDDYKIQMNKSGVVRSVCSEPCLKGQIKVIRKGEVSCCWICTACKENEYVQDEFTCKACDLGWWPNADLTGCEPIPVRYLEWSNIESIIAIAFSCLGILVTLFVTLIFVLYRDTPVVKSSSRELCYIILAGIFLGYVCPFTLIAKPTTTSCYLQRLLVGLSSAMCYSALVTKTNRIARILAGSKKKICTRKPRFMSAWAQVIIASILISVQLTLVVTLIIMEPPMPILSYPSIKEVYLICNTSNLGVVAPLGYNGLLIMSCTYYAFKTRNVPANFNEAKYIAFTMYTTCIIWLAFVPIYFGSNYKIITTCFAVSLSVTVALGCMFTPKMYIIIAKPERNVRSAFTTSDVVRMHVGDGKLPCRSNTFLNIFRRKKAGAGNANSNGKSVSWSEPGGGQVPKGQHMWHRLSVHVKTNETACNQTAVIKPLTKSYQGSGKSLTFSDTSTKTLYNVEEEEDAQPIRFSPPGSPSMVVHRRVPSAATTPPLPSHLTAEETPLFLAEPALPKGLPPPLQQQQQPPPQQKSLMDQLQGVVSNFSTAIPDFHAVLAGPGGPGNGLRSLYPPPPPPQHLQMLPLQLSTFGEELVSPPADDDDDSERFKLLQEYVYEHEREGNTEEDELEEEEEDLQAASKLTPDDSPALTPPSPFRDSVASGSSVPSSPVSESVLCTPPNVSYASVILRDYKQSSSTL

[12] = biological target: Metabotropic glutamate receptor 7 (Homo sapiens) (UniProt Q14831); assay: Agonist activity at mGluR7 assessed as effect on intracellular Ca2+ level up to 30 uM by cell based FLIPR assay; format: functional; outline: as §4
Metabotropic glutamate receptor 7 (Homo sapiens), sequence (Q14831 whole entry): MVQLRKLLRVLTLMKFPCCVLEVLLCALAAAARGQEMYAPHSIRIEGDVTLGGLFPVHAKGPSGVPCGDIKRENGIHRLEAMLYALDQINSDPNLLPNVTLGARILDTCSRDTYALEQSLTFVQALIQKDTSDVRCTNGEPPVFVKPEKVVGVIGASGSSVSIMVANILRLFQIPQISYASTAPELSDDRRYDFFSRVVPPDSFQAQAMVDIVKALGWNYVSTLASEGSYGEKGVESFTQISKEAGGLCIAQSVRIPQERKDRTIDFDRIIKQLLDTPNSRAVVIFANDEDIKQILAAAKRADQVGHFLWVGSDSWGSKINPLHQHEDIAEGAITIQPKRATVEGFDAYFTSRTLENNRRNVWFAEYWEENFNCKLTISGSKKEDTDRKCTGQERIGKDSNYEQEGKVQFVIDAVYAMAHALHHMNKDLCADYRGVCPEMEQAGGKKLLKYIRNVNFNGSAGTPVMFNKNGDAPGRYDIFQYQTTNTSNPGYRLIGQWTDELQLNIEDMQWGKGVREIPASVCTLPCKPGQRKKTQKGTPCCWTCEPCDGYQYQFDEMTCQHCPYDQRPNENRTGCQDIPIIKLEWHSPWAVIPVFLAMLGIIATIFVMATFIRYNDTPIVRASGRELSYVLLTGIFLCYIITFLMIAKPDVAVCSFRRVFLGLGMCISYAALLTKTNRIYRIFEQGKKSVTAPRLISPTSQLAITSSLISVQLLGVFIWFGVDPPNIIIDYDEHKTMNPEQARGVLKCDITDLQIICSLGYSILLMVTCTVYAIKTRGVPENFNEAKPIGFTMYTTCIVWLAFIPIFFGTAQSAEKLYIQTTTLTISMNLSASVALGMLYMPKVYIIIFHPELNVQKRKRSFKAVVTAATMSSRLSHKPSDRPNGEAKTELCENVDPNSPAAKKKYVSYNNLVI

[13] = Volume of distribution at steady state in Sprague-Dawley rat at 3 umol/kg, iv; format: ADME, organism-based; conditions: in vivo, read-out: Vdss; outline: as §2
[14] = biological target: T1, Metabotropic glutamate receptor 5; assay: Binding affinity to human mGluR5 expressed in HEK293 cell membranes expressing GLAST assessed as per mg of protein after 1 hr by scintillation counter in presence of 20 nM MPEP; conditions: tested as the 3H-labelled form; outline: as §1
[15] = biological target: T1, Metabotropic glutamate receptor 5; assay: Negative allosteric modulation of human recombinant mGluR5 expressed in HEK293 cells expressing GLAST assessed as inhibition of glutamate-stimulated IP accumulation incubated for 10 mins prior to glutamate challenge measured 30 mins post glutamate challenge by scintillation counter in presence of [3H]myo-inositol; format: functional, cell-based
[16] = biological target: T1, Metabotropic glutamate receptor 5; assay: Negative allosteric modulation of human recombinant mGluR5 expressed in HEK293 cells expressing GLAST assessed as inhibition of ATP-induced intracellular Ca2+ level at 10 uM after 30 mins by FLIPR assay; format: functional, cell-based
Outline: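 FLIPR intracellular Ca2+ readout in background GHEK cells (HEK293 with glutamate/aspartate transporter, lacking mGluR5), stimulated with 10 µM ATP; test compound at 10 µM to check off-target inhibition.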

[17] = biological target: T1, Metabotropic glutamate receptor 5; conditions: HEK293, tested as the 3H-labelled form
[18] = biological target: T1, Metabotropic glutamate receptor 5; conditions: HEK293, tested as the 3H-labelled form; remark: listed apart in the source
[19] = biological target: T1, Metabotropic glutamate receptor 5; assay: Negative allosteric modulation of human recombinant mGluR5 expressed in HEK293 cells expressing GLAST assessed as inhibition of DHPG-induced intracellular Ca2+ level after 30 mins by FLIPR assay
[20] = biological target: T1, Metabotropic glutamate receptor 5; assay: Displacement of [3H]MPEP from human mGluR5 expressed in HEK293 cell membranes expressing GLAST after 1 hr by scintillation counter
[21] = biological target: T1, Metabotropic glutamate receptor 5; assay: Displacement of [3H]AZD9272 from human mGluR5 expressed in HEK293 cell membranes expressing GLAST after 1 hr by scintillation counter
[22] = biological target: Metabotropic glutamate receptor 5 (Rattus norvegicus, UniProt P31424); assay: Displacement of [3H]AZD9272 from mGluR5 in Sprague-Dawley rat striatum by autoradiographic analysis
Outline: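 Sections were cut from rat striatum (plates 13–16, 2 rats). They were incubated with 3 nM [3H]AZD9272 plus increasing concentrations of competitor. Nonspecific binding was defined with 10 µM MPEP. Bound label was read by autoradiography (mean, SD, n = 2).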

[23] = AUC (0 to 8 hrs) in Sprague-Dawley rat at 3 umol/kg, po; format: ADME, organism-based; parameters: time < 8 hr, dose 3 umol/kg, route oral; conditions: plasma; outline: as §3

IC50 [1] [nM]	half-life [5] [h]	clearance [6] [mL/min/kg]	Tmax [7] [h]	Activity [10] [%]	inhibition [11] [%]	Activity [12] [%]	Vd [13] [L/kg]	IC50 [15] [nM]	inhibition [15]	inhibition [16]	inhibition [19]	Compound	further results
7.6	2.5	5.17	4	< 50	< 50	< 50	1.6	26	Dose-dependent effect	inactive	Dose-dependent effect	N#Cc1cc(F)cc(-c2nc(-c3ccc(F)cn3)no2)c1	Bmax [2]: 4.4 pmol; Bmax [3]: 5.3 pmol; Bmax [4]: 5.1 pmol; AUC [8]: 5.4 µM·h; Bmax [9]: 1550 fmol/mg; Bmax [14]: 5 pmol; T1/2 [17]: 3.45 min; T1/2 [18]: 7.85 min
13.4	5.6	4	3	< 50	< 50	< 50	2	51	Dose-dependent effect	inactive	Dose-dependent effect	N#Cc1ccc(-c2noc(-c3cc(F)cc(C#N)c3)n2)nc1	Ki [20]: 28 nM; Ki [21]: 17.9 nM; IC50 [22]: 14.5 nM; AUC(0-t) at 8 h [23]: 3.6 µM·h
